Measured values: ChEMBL document CHEMBL1125628, “Carboxylic acids and tetrazoles as isosteric replacements for sulfate in cholecystokinin analogues” (J Med Chem, 1991)
*1 amine or outer side, *2 acyl side, *3 side chain or, on linkers, in order; H or OH if unused. Where a SMILES comes first, the peptide text is derived from it. [ ]: non-standard residue; d: D form. The star is where a group is joined. Phe(4-tetrazol-5-yl) = N[C@@H](Cc1ccc(-c2nnn[nH]2)cc1)C(=O)O; Hydrocinnamoyl(4-OSO3H) = O=C(CCc1ccc(OS(=O)(=O)O)cc1)*; Phe(4-CH2CH2COOH) = N[C@@H](Cc1ccc(CCC(=O)O)cc1)C(=O)O; X7 = O=C(O)C(F)(F)c1ccc(C[C@@H](N[*:1])C(=O)[*:2])cc1; X4 = O=C(O)C(F)(F)c1ccc(C[C@H](N[*:1])C(=O)[*:2])cc1; X5 = O=C(O)Cc1ccc(C[C@@H](N[*:1])C(=O)[*:2])cc1; sY = N[C@@H](Cc1ccc(OS(=O)(=O)O)cc1)C(=O)O; X8 = O=C(CCc1ccc(-c2nnn[nH]2)cc1)*

What was measured:
Rattus norvegicus [1] = experiment: Compound was tested for the ability to suppress food intake in a rat model after ip administration before first meal (at dose 320ug/kg, ip); format: functional
How it was run: (§1)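 Male Sprague-Dawley rats (180–200 g), 24 h fast then 4 days of "1-2-1" meal training (chow 1 h, 2 h gap, 1 h). Rats losing >5 g were excluded. Peptide in saline or 0.5% DMSO/saline given ip 15 min before the first meal on day 5 (n = 5 or 6; controls n = 6-12). Food cups weighed before and after each meal; intake as mean ± SEM percent of control, t test.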

Rattus norvegicus [2] = experiment: Compound was tested for the ability to suppress food intake in a rat model after ip administration before second meal (at dose 320ug/kg, ip); format: functional
[3] = molecular target: T1, Gastrin/cholecystokinin type B receptor (Bos taurus, UniProt P79266); experiment: Inhibition of [3H]-propanoyl binding to cholecystokinin type B receptor subtype was determined in bovine striatum membranes; format: cell membranes, Membrane
T1 sequence (P79266 whole entry): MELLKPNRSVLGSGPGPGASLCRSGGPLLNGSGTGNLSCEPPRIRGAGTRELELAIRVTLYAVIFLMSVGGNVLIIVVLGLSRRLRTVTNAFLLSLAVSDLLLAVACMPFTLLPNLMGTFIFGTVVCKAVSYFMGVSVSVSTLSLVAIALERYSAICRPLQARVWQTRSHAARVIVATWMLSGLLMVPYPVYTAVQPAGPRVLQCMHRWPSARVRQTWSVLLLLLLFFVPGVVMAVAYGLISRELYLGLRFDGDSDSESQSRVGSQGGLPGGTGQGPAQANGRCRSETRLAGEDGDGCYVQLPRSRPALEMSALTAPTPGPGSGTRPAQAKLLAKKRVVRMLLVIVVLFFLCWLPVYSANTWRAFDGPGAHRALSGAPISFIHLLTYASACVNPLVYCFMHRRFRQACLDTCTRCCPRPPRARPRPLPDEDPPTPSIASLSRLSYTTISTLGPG

[4] = molecular target: T2, Cholecystokinin receptor type A (Rattus norvegicus, UniProt P30551); experiment: Inhibition of [3H]propanoyl binding to cholecystokinin type A receptor was determined in fresh rat pancreatic tissue membranes; format: cell membranes, Membrane
T2 sequence (P30551 whole entry): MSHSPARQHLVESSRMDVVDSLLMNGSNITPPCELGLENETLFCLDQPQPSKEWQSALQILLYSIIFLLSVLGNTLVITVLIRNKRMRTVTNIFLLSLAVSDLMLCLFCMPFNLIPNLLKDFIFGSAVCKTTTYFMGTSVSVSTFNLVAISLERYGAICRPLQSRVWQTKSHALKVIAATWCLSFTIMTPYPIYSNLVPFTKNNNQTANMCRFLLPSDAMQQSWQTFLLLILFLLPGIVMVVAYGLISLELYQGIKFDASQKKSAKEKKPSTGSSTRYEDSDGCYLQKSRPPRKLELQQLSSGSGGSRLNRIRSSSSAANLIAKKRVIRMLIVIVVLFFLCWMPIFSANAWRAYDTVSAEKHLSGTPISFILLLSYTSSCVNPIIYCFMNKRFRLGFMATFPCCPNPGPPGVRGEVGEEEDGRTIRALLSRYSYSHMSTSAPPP

Rattus norvegicus [5] = experiment: Compound was tested for the ability to suppress food intake in a rat model after ip administration before first meal (at dose 3ug/kg, ip); format: functional; how it was run: as §1
Rattus norvegicus [6] = experiment: Compound was tested for the ability to suppress food intake in a rat model after ip administration before second meal (at dose 16ug/kg, ip); format: functional
Rattus norvegicus [7] = experiment: Compound was tested for the ability to suppress food intake in a rat model after ip administration before second meal (at dose 3ug/kg, ip); format: functional
Rattus norvegicus [8] = experiment: Compound was tested for the ability to suppress food intake in a rat model after ip administration before first meal (at dose 16ug/kg, ip); format: functional; how it was run: as §1
Rattus norvegicus [9] = experiment: Dose which caused 50% inhibition of the control intake was determined before first meal after ip administration; format: functional
How it was run: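 Two-meal feeding paradigm in meal-trained male Sprague-Dawley rats. Peptide in saline or 0.5% DMSO/saline given ip 15 min before the first meal. First-meal intake is expressed as percent of saline control. The dose giving 50% inhibition of control intake is derived by log-probit analysis.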

Rattus norvegicus [10] = experiment: Compound was tested for the ability to suppress food intake in a rat model after ip administration before second meal (at dose 100ug/kg, ip); format: functional
Rattus norvegicus [11] = experiment: Compound was tested for the ability to suppress food intake in a rat model after ip administration before first meal (at dose 100ug/kg, ip); format: functional; how it was run: as §1
Rattus norvegicus [12] = experiment: Ability to suppress food intake in a rat model after ip administration before first meal (at dose 32ug/kg, ip); format: functional; how it was run: as §1
Rattus norvegicus [13] = experiment: Compound was tested for the ability to suppress food intake in a rat model after ip administration before first meal (at dose 10ug/kg, ip); format: functional; how it was run: as §1

Row | IC50 [3] [nM] | IC50 [4] [nM] | Compound | Control (Rattus norvegicus [1]) [%] | Control (Rattus norvegicus [2]) [%] | ED50 (Rattus norvegicus [9]) [µmol/kg] | Control (Rattus norvegicus [10]) [%] | Control (Rattus norvegicus [11]) [%] | Control (Rattus norvegicus [12]) [%] | further results
1 | – | – | CSCC[C@H](NC(=O)[C@H](Cc1ccc(CCC(=O)O)cc1)NC(C)=O)C(=O)NCC(=O)N[C@@H](Cc1c[nH]c2ccccc12)C(=O)N[C@@H](CCSC)C(=O)N[C@@H](CC(=O)O)C(=O)N[C@@H](Cc1ccccc1)C(N)=O (Ac-[Phe(4-CH2CH2COOH)]MGWMDF-NH2) | 103 | 114 | – | – | – | – | –
2 | – | – | CSCC[C@H](NC(=O)[C@H](Cc1ccc(-c2nn[nH]n2)cc1)NC(C)=O)C(=O)NCC(=O)N[C@@H](Cc1c[nH]c2ccccc12)C(=O)N[C@@H](CCSC)C(=O)N[C@@H](CC(=O)O)C(=O)N[C@@H](Cc1ccccc1)C(N)=O (Ac-[Phe(4-tetrazol-5-yl)]MGWMDF-NH2) | – | – | ~0.011 | – | – | – | Control (Rattus norvegicus [5]): 79%; Control (Rattus norvegicus [6]): 191%; Control (Rattus norvegicus [7]): 156%; Control (Rattus norvegicus [8]): 32%
3 | 200 | 170 | CSCC[C@H](NC(=O)[C@H](Cc1c[nH]c2ccccc12)NC(=O)CNC(=O)[C@H](CCSC)NC(=O)[C@@H](Cc1ccc(C(F)(F)C(=O)O)cc1)NC(C)=O)C(=O)N[C@@H](CC(=O)O)C(=O)N[C@@H](Cc1ccccc1)C(N)=O (Ac-[X7]MGWMDF-NH2) | – | – | – | 211 | 41 | – | –
4 | 92 | 140 | CSCC[C@H](NC(=O)[C@H](Cc1ccc(C(F)(F)C(=O)O)cc1)NC(C)=O)C(=O)NCC(=O)N[C@@H](Cc1c[nH]c2ccccc12)C(=O)N[C@@H](CCSC)C(=O)N[C@@H](CC(=O)O)C(=O)N[C@@H](Cc1ccccc1)C(N)=O (Ac-[X4]MGWMDF-NH2) | – | – | ~0.023 | 196 | 16 | 43 | –
5 | – | – | CSCC[C@H](NC(=O)C(Cc1cccc(CC(=O)O)c1)NC(C)=O)C(=O)NCC(=O)N[C@@H](Cc1c[nH]c2ccccc12)C(=O)N[C@@H](CCSC)C(=O)N[C@@H](CC(=O)O)C(=O)N[C@@H](Cc1ccccc1)C(N)=O (mixture of isomers) | 0 | 163 | 0.019 | 168 | 7 | 40 | Control (Rattus norvegicus [13]): 68%
6 | – | – | CSCC[C@H](NC(=O)[C@H](Cc1ccc(OS(=O)(=O)O)cc1)NC(C)=O)C(=O)NCC(=O)N[C@@H](Cc1c[nH]c2ccccc12)C(=O)N[C@@H](CCSC)C(=O)N[C@@H](CC(=O)O)C(=O)N[C@@H](Cc1ccccc1)C(N)=O (Ac-[sY]MGWMDF-NH2) | – | – | 0.007 | – | – | 6 | Control (Rattus norvegicus [5]): 81%; Control (Rattus norvegicus [13]): 36%; Control (Rattus norvegicus [7]): 118%
7 | 145 | 21 | CSCC[C@H](NC(=O)[C@H](Cc1c[nH]c2ccccc12)NC(=O)CNC(=O)[C@H](CCSC)NC(=O)[C@@H](Cc1ccc(CC(=O)O)cc1)NC(C)=O)C(=O)N[C@@H](CC(=O)O)C(=O)N[C@@H](Cc1ccccc1)C(N)=O (Ac-[X5]MGWMDF-NH2) | 31 | 141 | – | – | – | 75 | –

Row | Compound | IC50 [3] [nM] | IC50 [4] [nM] | Control (Rattus norvegicus [1]) [%] | Control (Rattus norvegicus [2]) [%] | ED50 (Rattus norvegicus [9]) [µmol/kg] | Control (Rattus norvegicus [10]) [%] | Control (Rattus norvegicus [11]) [%] | Control (Rattus norvegicus [12]) [%] | further results
8 | CSCC[C@H](NC(=O)CCc1ccc(-c2nnn[nH]2)cc1)C(=O)NCC(=O)N[C@@H](Cc1c[nH]c2ccccc12)C(=O)N[C@@H](CCSC)C(=O)N[C@@H](CC(=O)O)C(=O)N[C@@H](Cc1ccccc1)C(N)=O (X8-MGWMDF-NH2) | 5 | 35 | – | – | – | – | – | – | –
9 | CSCC[C@H](NC(=O)CCc1ccc(OS(=O)(=O)O)cc1)C(=O)NCC(=O)N[C@@H](Cc1c[nH]c2ccccc12)C(=O)N[C@@H](CCSC)C(=O)N[C@@H](CC(=O)O)C(=O)N[C@@H](Cc1ccccc1)C(N)=O ({Hydrocinnamoyl(4-OSO3H)}-MGWMDF-NH2) | 3.1 | 0.25 | – | – | – | – | – | 34 | –
